The test system of data set [1] is Candida albicans. The experiment in a line: Antifungal activity against fluconazole-resistant Candida albicans 901 assessed as reduction in fungal growth incubated for 24 hrs by serial dilution method. To be noted: Candida albicans, 901, 24 h. The format is functional. In outline: (§1)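 Fluconazole-resistant C. albicans clinical isolates (17# and CaR from AIDS patients; 632, 901, 904 from clinic) tested by CLSI broth dilution MIC in RPMI 1640 buffered to pH 7.0 with MOPS. Compounds dissolved in DMSO, serially diluted to final 0.03–16 or 0.125–64 μg/mL; inoculum 1–5 × 10^3 CFU/mL; 35 °C, 24 h. MIC = lowest concentration inhibiting visible growth; fluconazole and itraconazole as controls.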

Another data set has as its system Nakaseomyces glabratus. The experiment in a line: Antifungal activity against Candida glabrata assessed as reduction in fungal growth incubated for 24 hrs by serial dilution method. The format is functional. In outline: (§2)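 MIC by CLSI broth microdilution in RPMI 1640 buffered to pH 7.0 with MOPS. Compounds dissolved in DMSO and serially diluted to final 0.03–16 or 0.125–64 µg/mL. Inoculum 1–5 × 10^3 CFU/mL. Incubation 35 °C, 24 h. Drug-free growth and fungus-free blank controls. MIC is the lowest concentration preventing visible growth.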

Data set [2] concerns Candida albicans. As to the kind of experiment: Antifungal activity against Candida albicans GIM 2.194 assessed as reduction in fungal growth incubated for 24 hrs by serial dilution method. The data set is classed as functional. Particulars: GIM 2.194, 24 h. The method, boiled down:
as §2

Data set [3] deals with Candida albicans. The experiment in a line: Antifungal activity against fluconazole-resistant Candida albicans CaR assessed as reduction in fungal growth incubated for 24 hrs by serial dilution method. The format is functional. The method, boiled down: as §1
Data set [4] relates to Candida albicans. The experiment in a line: Antifungal activity against fluconazole-resistant Candida albicans 17 assessed as reduction in fungal growth incubated for 24 hrs by serial dilution method. To be noted: Candida albicans, 17, 24 h. The data set is classed as functional. The method, boiled down:
as §1

For data set [5], the system named is Candida albicans. The experiment in a line: Antifungal activity against fluconazole-resistant Candida albicans 632 assessed as reduction in fungal growth incubated for 24 hrs by serial dilution method. Particulars: Candida albicans, 632, 24 h. The format is functional. In outline: as §1
In another data set the test system is Candida tropicalis. The experiment in a line: Antifungal activity against Candida tropicalis GIM 2.183 assessed as reduction in fungal growth incubated for 24 hrs by serial dilution method. The data set is classed as functional. To be noted: GIM 2.183, 24 h. The method, boiled down: as §2
A further data set deals with Candida parapsilosis. As to the kind of experiment: Antifungal activity against Candida parapsilosis GIM 2.190 assessed as reduction in fungal growth incubated for 24 hrs by serial dilution method. The data set is classed as functional. Particulars: Lodderomyces parapsilosis, GIM 2.190, 24 h. The method, boiled down: as §2
Data set [6] deals with Candida albicans. As to the kind of experiment: Antifungal activity against fluconazole-resistant Candida albicans 904 assessed as reduction in fungal growth incubated for 24 hrs by serial dilution method. The data set is classed as functional. To be noted: Candida albicans, 904, 24 h. The method, boiled down:
as §1

Data set [7] has as its system Candida albicans. The experiment in a line: Antifungal activity against Candida albicans SC5314 assessed as reduction in fungal growth incubated for 24 hrs by serial dilution method. The data set is classed as functional. Particulars: SC5314, 24 h. In outline: as §2
A short description of data set [8]: Cytotoxicity against human A549 cells assessed as cell survival at 0.08 uM/l incubated for 24 hrs by MTT assay relative to control. The format is cell-based. To be noted: read-out: Activity. In outline:
(§3)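 A549 cells were seeded at 3000 per well in RPMI 1640 and held 16 h at 37 °C, 5% CO2. Medium was then replaced with medium holding DMSO-dissolved compound at final 0.08, 0.4, 2.0 or 10 µM/L and incubated 24 h. MTT was added for 4 h and absorbance read at 490 nm to give survival.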
On the technique in general: Formazan colour is commonly taken as a measure of viable cells.

Data set [9] can be described thus: Cytotoxicity against human A549 cells assessed as cell survival at 10 uM/l incubated for 24 hrs by MTT assay relative to control. The format is cell-based. Particulars: read-out: Activity. The method, boiled down: as §3
The nature of data set [10]: Cytotoxicity against human A549 cells assessed as cell survival at 2 uM/l incubated for 24 hrs by MTT assay relative to control. The format is cell-based. Particulars: read-out: Activity. The method, boiled down:
as §3

The nature of data set [11]: Cytotoxicity against human A549 cells assessed as cell survival at 0.4 uM/l incubated for 24 hrs by MTT assay relative to control. Particulars: read-out: Activity. The data set is classed as cell-based. The method, boiled down: as §3
The target in data set [12] is T1, Lanosterol 14-alpha demethylase (Candida albicans (strain SC5314 / ATCC MYA-2876) (Yeast), UniProt P10613). As to the kind of experiment: Inhibition of Candida albicans CYP51 assessed as increase in eburicol level at 0.25 ug/ml incubated for 18 hrs by GC/MS analysis relative to control. On the set-up: scale not given: the % may be the effect or the level left. In outline:
(§4)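 Candida albicans SC5314 grown in RPMI 1640 with agitation (200 rpm) for ~18 h at 30 °C, with 0.25 µg/mL fluconazole as a comparator alongside the test compound. Cells were pelleted (3000g, 10 min), PBS-washed thrice, and saponified 60 min at 80 °C in ethanol, ethanolic pyrogallol and 60% KOH. Nonsaponifiable sterols were extracted thrice with heptane and profiled by GC-MS.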

Data set [13] deals with T1, Lanosterol 14-alpha demethylase. The experiment in a line: Inhibition of Candida albicans CYP51 assessed as increase in 14alpha-methyl ergosta-8,24(28)-dien-3beta,6alpha-diol level at 0.25 ug/ml incubated for 18 hrs by GC/MS analysis relative to control. Also noted: scale not given: the % may be the effect or the level left. The method, boiled down:
as §4

For data set [14] the target is unchanged. As to the kind of experiment: Inhibition of Candida albicans CYP51 assessed as increase in lanosterol level at 0.25 ug/ml incubated for 18 hrs by GC/MS analysis relative to control. On the set-up: scale not given: the % may be the effect or the level left. The method, boiled down:
as §4

Data set [15] has the same target. As to the kind of experiment: Inhibition of Candida albicans CYP51 assessed as ergosterol level at 0.25 ug/ml incubated for 18 hrs by GC/MS analysis (reference value: 100%). Also noted: scale not given: the % may be the effect or the level left. In outline: as §4
For data set [16] the target is unchanged. As to the kind of experiment: Inhibition of Candida albicans CYP51 assessed as increase in sterol level at 0.25 ug/ml incubated for 18 hrs by GC/MS analysis relative to control. Also noted: scale not given: the % may be the effect or the level left. In outline: as §4

SMILES strings stand for the structures. Converted amounts (≈) assume the structure as drawn.

T1 sequence (P10613 whole entry): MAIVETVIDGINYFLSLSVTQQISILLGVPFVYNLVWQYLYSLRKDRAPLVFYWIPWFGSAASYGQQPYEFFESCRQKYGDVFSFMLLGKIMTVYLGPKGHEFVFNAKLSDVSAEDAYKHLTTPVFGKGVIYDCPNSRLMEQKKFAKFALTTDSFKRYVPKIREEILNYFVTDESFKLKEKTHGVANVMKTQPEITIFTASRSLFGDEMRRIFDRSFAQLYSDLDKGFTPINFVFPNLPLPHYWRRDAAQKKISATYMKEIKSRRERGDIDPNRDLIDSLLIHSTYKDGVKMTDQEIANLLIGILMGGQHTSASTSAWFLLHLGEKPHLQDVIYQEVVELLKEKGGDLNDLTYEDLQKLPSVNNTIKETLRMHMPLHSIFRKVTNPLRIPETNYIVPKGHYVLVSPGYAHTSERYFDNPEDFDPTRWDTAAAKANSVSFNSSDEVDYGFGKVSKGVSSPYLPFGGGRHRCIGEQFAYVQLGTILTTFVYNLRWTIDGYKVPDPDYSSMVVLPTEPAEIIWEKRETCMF

The term MIC denotes the lowest concentration found to suppress growth. Regarding `Cc1ccc(C(=O)C(Cn2ccnc2)NC(=O)c2ccc(-c3ccccc3)cc2)cc1` (configuration not stated), the MIC is 16 µg/mL (≈ 39.1 µM) in the data set on Candida albicans [1]; 0.25 µg/mL (≈ 0.611 µM) with Nakaseomyces glabratus; 0.125 µg/mL (≈ 0.305 µM) in the data set on Candida albicans [2]; greater than 64 µg/mL in the data set on Candida albicans [3]; greater than 64 µg/mL with Candida albicans [4]; greater than 64 µg/mL with Candida albicans [5]. Besides, the MIC in the data set with Candida tropicalis is 0.03 µg/mL (≈ 0.0733 µM); in the data set on Candida parapsilosis it was 0.5 µg/mL (≈ 1.22 µM); in the data set with Candida albicans [6], 32 µg/mL (≈ 78.1 µM); with Candida albicans [7], 0.06 µg/mL (≈ 0.147 µM).
In the case of `O=C(NC(Cn1ccnc1)C(=O)c1cccc(Cl)c1)c1ccc(-c2ccccc2)cc1` (configuration not stated), the viability at 24 h, 0.08 µM in data set [8] came out at 100%. Besides, the MIC with Candida albicans [1] is 1 µg/mL (≈ 2.33 µM); in the data set on Nakaseomyces glabratus it was 0.125 µg/mL (≈ 0.291 µM); in the data set with Candida albicans [2] it was 0.06 µg/mL (≈ 0.14 µM); in the data set with Candida albicans [3], greater than 64 µg/mL; in the data set on Candida albicans [4], greater than 64 µg/mL; in the data set with Candida albicans [5] it was 4 µg/mL (≈ 9.3 µM). Besides, the minimum inhibitory concentration (MIC) in the data set with Candida tropicalis stood at 0.03 µg/mL (≈ 0.0698 µM); with Candida parapsilosis, 0.125 µg/mL (≈ 0.291 µM); in the data set with Candida albicans [6], 4 µg/mL (≈ 9.3 µM); in the data set with Candida albicans [7], 0.03 µg/mL (≈ 0.0698 µM). The viability at 24 h, 10 µM in data set [9] came out at 96.3%. Moreover, in [10], the viability at 24 h, 2 µM was 97.2%. Also, in data set [11], the viability at 24 h, 0.4 µM was found to be 97.4%.
With `O=C(NC(Cn1ccnc1)C(=O)c1ccccc1F)c1ccc(-c2ccccc2)cc1` (configuration not stated), the viability at 24 h, 0.08 µM in data set [8] was found to be 100%. For the same compound, the MIC with Candida albicans [1] was determined as 0.25 µg/mL (≈ 0.605 µM); with Nakaseomyces glabratus, 2 µg/mL (≈ 4.84 µM); in the data set on Candida albicans [2], 0.125 µg/mL (≈ 0.302 µM); in the data set on Candida albicans [3], 1 µg/mL (≈ 2.42 µM); in the data set with Candida albicans [4] it was 8 µg/mL (≈ 19.3 µM); with Candida albicans [5], 0.5 µg/mL (≈ 1.21 µM). Further, the MIC was 1 µg/mL (≈ 2.42 µM) with Candida tropicalis, 0.125 µg/mL (≈ 0.302 µM) in the data set with Candida parapsilosis, less than 0.125 µg/mL with Candida albicans [6] and 0.125 µg/mL (≈ 0.302 µM) in the data set with Candida albicans [7]. For the same compound, in [9], the viability at 24 h, 10 µM was determined as 100%. For the same compound, in [10], the viability at 24 h, 2 µM is 100%. Besides, in [11], the viability at 24 h, 0.4 µM is 100%.
As to `OC(Cn1cncn1)(Cn1cncn1)c1ccc(F)cc1F` [FLUCONAZOLE], the viability at 24 h, 0.08 µM in data set [8] was 100%. For the same compound, the Activity in data set [12] was 4.27%; in [13], 5.15%; in data set [14], 16.74%; in data set [15], 63%; in [16], 1.54 to 5.07%. Also, the MIC is greater than 64 µg/mL in the data set on Candida albicans [1]; 4 µg/mL (≈ 13.1 µM) with Nakaseomyces glabratus; 2 µg/mL (≈ 6.53 µM) in the data set on Candida albicans [2]; greater than 64 µg/mL in the data set with Candida albicans [3]; greater than 64 µg/mL in the data set with Candida albicans [4]; greater than 64 µg/mL with Candida albicans [5]. Also, the MIC was 0.5 µg/mL (≈ 1.63 µM) in the data set on Candida tropicalis, 2 µg/mL (≈ 6.53 µM) with Candida parapsilosis, greater than 64 µg/mL with Candida albicans [6] and 0.5 µg/mL (≈ 1.63 µM) in the data set with Candida albicans [7]. In addition, the viability at 24 h, 10 µM in data set [9] stood at 95.3%. Further, the viability at 24 h, 2 µM in data set [10] worked out at 95.7%. The viability at 24 h, 0.4 µM in data set [11] was 99.1%.
As for `CCC(C)n1ncn(-c2ccc(N3CCN(c4ccc(OCC5COC(Cn6cncn6)(c6ccc(Cl)cc6Cl)O5)cc4)CC3)cc2)c1=O` (configuration not stated) [ITRACONAZOLE], the MIC in the data set with Candida albicans [1] is greater than 64 µg/mL; in the data set with Nakaseomyces glabratus it was 0.125 µg/mL (≈ 0.177 µM); with Candida albicans [2], 0.03 µg/mL (≈ 0.0425 µM); in the data set with Candida albicans [3], 0.25 µg/mL (≈ 0.354 µM); with Candida albicans [4] it was 0.25 µg/mL (≈ 0.354 µM); in the data set with Candida albicans [5], greater than 64 µg/mL. In addition, the MIC is 0.03 µg/mL (≈ 0.0425 µM) in the data set on Candida tropicalis, 0.125 µg/mL (≈ 0.177 µM) in the data set with Candida parapsilosis, greater than 64 µg/mL in the data set on Candida albicans [6] and 0.03 µg/mL (≈ 0.0425 µM) in the data set with Candida albicans [7].

Values taken from ChEMBL document CHEMBL4406852, “Combating fluconazole-resistant fungi with novel β-azole-phenylacetone derivatives” (Eur J Med Chem, 2019).
